# PHOSPHO1 inh – blocks human PHOSPHO1 phosphatase activity; Q8TCT1; recombinant PHOSPHO1, absorbance phosphatase assay; inhibition, % at 13.3 µM; 290,000 tested, 1.1% active; AID 1565; in the data active = inhibition above about 60%
# KCNK9 inh – human KCNK9 channel inhibition; Q9NPC2; HEK293 KCNK9, FluxOR thallium flux fluorescence; hits give low values; B-score at 10 µM; 310,000 tested, 1.2% active;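 active = ratio B-score over 3 SD below the library mean, with starting fluorescence within 5 SD of its mean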;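 note: negative B-score means less thallium flux so channel inhibition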
# KCNQ1 inh – inhibitors of human KCNQ1 potassium channel. 310,000 tested, 1.3% active. P51787. B-score at 10 µM. AID 2642. CHO-K1 KCNQ1, FluxOR thallium flux fluorescence; hits give high values;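 active = compounds whose thallium flux B-score, printed positive for inhibition, exceeds three library SD while starting fluorescence stays within three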;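 note: channel opened by potassium depolarization with thallium stimulus after 20 min compound exposure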
# Target sequence (P51787 whole entry, looked up): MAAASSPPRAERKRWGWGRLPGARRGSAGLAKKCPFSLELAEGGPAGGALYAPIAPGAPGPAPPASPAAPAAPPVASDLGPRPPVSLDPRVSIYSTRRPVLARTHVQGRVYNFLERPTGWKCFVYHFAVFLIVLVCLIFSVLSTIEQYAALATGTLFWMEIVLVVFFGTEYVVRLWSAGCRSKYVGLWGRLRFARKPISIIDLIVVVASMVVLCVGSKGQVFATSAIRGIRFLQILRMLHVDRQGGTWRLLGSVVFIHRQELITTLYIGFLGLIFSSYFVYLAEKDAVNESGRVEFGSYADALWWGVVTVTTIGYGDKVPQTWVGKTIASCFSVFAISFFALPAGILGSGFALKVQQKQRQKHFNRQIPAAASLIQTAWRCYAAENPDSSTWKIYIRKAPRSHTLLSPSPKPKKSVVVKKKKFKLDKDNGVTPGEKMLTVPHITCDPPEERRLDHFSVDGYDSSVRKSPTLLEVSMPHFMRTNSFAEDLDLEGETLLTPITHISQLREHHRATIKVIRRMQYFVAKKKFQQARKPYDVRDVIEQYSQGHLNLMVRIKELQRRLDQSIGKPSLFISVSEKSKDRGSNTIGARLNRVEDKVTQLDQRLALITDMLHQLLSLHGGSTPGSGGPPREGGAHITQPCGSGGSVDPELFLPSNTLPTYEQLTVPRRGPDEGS
# hERG rescue – hERG (human) protection from proarrhythmic block; Q12809; CHO-hERG, FluxOR thallium flux, dofetilide IC70 present; AID 1511; activation (rescue from dofetilide block), less the hit threshold, % at 10 µM; 310,000 tested, 0.51% active;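 active = activation above the mean of controls blocked by dofetilide plus 5 SD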;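 note: thallium influx through hERG after potassium depolarization seen as dye fluorescence rise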
# KCNK3 inh – human KCNK3 channel inhibition, primary screen | O14649 | CHO-KCNK3 thallium flux, FluxOR fluorescence; hits give low values | B-score at 10 µM | 340,000 tested, 0.84% active | AID 602410;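 active = B-score under library mean minus 4 SD, starting fluorescence ratio at most library mean plus 5 SD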;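 note: more negative B-score means stronger inhibition of thallium flux through KCNK3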
# KCNQ1 pot – potentiates or activates the human KCNQ1 potassium channel. P51787. CHO-K1 KCNQ1, thallium flux FluxOR fluorescence; hits give high values. B-score at 10 µM. 310,000 tested, 0.35% active. AID 2648;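 active = fluorescence ratio B-score, a plate-corrected score, at least three library SD, with initial intensity B-score within 5 SD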
#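 Doses: Single concentration per compound, DMSO matched to controls | Test system: KCNQ1-transfected CHO-K1 cells | Timing: 90 min dye loading and 20 min compound exposure, both at room temperature | Measured by: Kinetic FluxOR thallium fluorescence, 10-s 1-Hz baseline, 110-s post-stimulus read | Medium: Assay buffer with matched DMSO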
# KCNK9 inh conf – confirmation of human KCNK9 potassium channel inhibitors; shares compounds with KCNK9 inh; HEK293 KCNK9 cells, FluxOR thallium flux fluorescence; inhibition, % at 10 µM; 4,900 tested, 43% active; AID 492992;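 active = thallium signal inhibited by more than 5 SD of the compound-free buffer control wells, on both duplicate plates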;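 note: 0% = assay buffer control wells without compound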
# Kir21 sel – mouse Kir2.1 off-target activity of KCNK9 modulators; AID 492993; Kir2.1 cells, FluxOR thallium flux fluorescence; shares compounds with KCNK9 inh; inhibition, % at 10 µM; 4,900 tested, 4% active;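 active = thallium signal drop more than 5 SD beyond the mean of the no-compound control wells, seen in both duplicate plates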;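 note: signal is fluorescence rise after thallium addition divided by baseline fluorescence; plate controls were assay buffer only for no effect and full block by chlorpromazine control for full effect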
# KCNK9 uninduced – second counter-screen for KCNK9 modulators: effect in non-induced cells. non-induced KCNK9-HEK293, FluxOR thallium flux. AID 492997. shares compounds with KCNK9 inh. inhibition, % at 10 µM. 4,900 tested, 40% active;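 active = thallium signal drop beyond 5 SD of the untreated control mean, on both duplicate plates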;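 note: plate controls were buffer only IC0 wells for no effect and SID17386958 at its maximal inhibitory level for full effect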
# Active calls of the source: *; i = inactive; nt = not tested or not shown. This is a sample that favours compounds with a hit; in the whole collection about 4% have one here.
SMILES,PHOSPHO1 inh,KCNK9 inh,KCNQ1 inh,hERG rescue,KCNK3 inh,KCNQ1 pot,KCNK9 inh conf,Kir21 sel,KCNK9 uninduced
CC1CCN(C(=S)c2cn(Cc3ccc(F)cc3)c3ccccc23)CC1,19,-11*,i,-5,i,i,44%*,i,38%*
O=C(NCc1ccccc1)C1=C[C@H](c2ccc(Br)cc2)C[C@H](OCCCCO)O1,nt,i,i,-9,i,i,i,i,i
Fc1ccc(C2=NN(c3ccccc3)C(c3ccco3)C2)cc1 (configuration not stated),45,i,i,-28,i,i,nt,nt,nt
Cc1noc(C)c1CSc1nc2ccccc2c(=O)n1-c1ccc(Cl)cc1,4,i,i,-6,i,i,i,i,i
CCOc1cc(NC(=S)NCCCOC)c(OCC)cc1NC(=O)c1cccs1,-11,i,i,-4,i,i,nt,nt,nt
CCOc1ccccc1N(C)C(=O)c1cc2c(=O)n(CC)c3ccccc3c2s1,17,-14*,i,-8,i,i,70%*,i,38%*
CCOc1cc(/C=N/O)ccc1OCc1ccc(F)cc1,-9,i,i,-4,i,i,nt,nt,nt
Cn1cc(CCNC(=O)c2ccc3nc(Cc4ccccc4F)oc3c2)cn1,24,i,i,-14,i,i,nt,nt,nt
c1ccc(C2CC(c3cccs3)=NN2c2ccccc2)cc1 (configuration not stated),6,-8.7*,i,-14,i,i,48%*,i,i
CCc1cc(C(=O)N2CCCC(N3CCN(c4cccc(C(F)(F)F)c4)CC3)C2)n(C)n1 (configuration not stated),24,i,i,-9,i,i,i,i,i
COc1ccc(CCNC(=O)c2cc(S(=O)(=O)N3CCC4(CC3)OCCO4)ccc2F)cc1OC,-18,i,i,-12,i,i,nt,nt,nt
CC1CC(C)CN(C(=O)c2ccc3c(c2)N(Cc2ccccc2)CCS3)C1 (configuration not stated),-23,-8.2*,i,-7,-12*,i,51%*,i,34%*
COc1ccc(C(=O)/C=C/c2ccc(OC)c(COc3ccccc3F)c2)cc1,-12,-16*,i,-9,i,i,70%*,i,31%*
Cn1c(CCCOc2ccc(Cl)cc2Cl)nnc1SCC(=O)Nc1ccc(F)c(Cl)c1,3,i,i,-9,i,i,i,i,i
CCOC(=O)c1ccc(NC(=S)NCc2ccco2)cc1,8,i,i,-5,i,i,nt,nt,nt
O=C(Nc1cccc2ccccc12)N1CCN(c2ncccn2)CC1,34,i,i,-8,i,i,nt,nt,nt
O=C(CSc1ncn[nH]1)Nc1ccc(Cl)c(S(=O)(=O)N2CCOCC2)c1,-5,i,i,-14,i,i,nt,nt,nt
Cn1c(SCC(=O)O)nnc1C1CCCCC1,3,i,i,-2,i,i,nt,nt,nt
COc1cc(N(C)C)ccc1C=c1c2ccccc2n2c1cc(-c1ccccc1)[n+]2C,nt,nt,nt,nt,i,nt,nt,nt,nt
CCONc1ncnc2nonc12,22,i,i,-13,i,i,nt,nt,nt
Cc1[nH]c2ccccc2c1/C=N/NC(=O)c1ccccc1,6,i,i,-4,i,i,nt,nt,nt
CS(=O)(=O)Nc1cccc(S(=O)(=O)N2CCN(C(=O)c3ccccc3)CC2)c1,33,i,i,-10,i,i,nt,nt,nt
Cc1ccc(C(=O)NC(C)CCc2ccccc2)cc1[N+](=O)[O-] (configuration not stated),34,i,i,-3,i,i,nt,nt,nt
Cc1ccc(-c2nn(-c3ccccc3)cc2C(=O)N2CCN(c3ccccn3)CC2)cc1,-7,i,i,-20,i,i,nt,nt,nt
Cc1cccc(C(=O)Nc2ccc(NC(=O)c3ccccc3)cc2)c1,3,-11*,i,-2,i,i,54%*,i,i
SMILES,PHOSPHO1 inh,KCNK9 inh,KCNQ1 inh,hERG rescue,KCNK3 inh,KCNQ1 pot,KCNK9 inh conf,Kir21 sel,KCNK9 uninduced
Cc1ccccc1OCc1nc2ccccc2c(=O)n1/N=C/c1cccc([N+](=O)[O-])c1,0,-8.8*,i,-9,i,i,i,i,i
CCCCc1c(O)nc(SCC(=O)c2ccccc2)n(-c2ccccc2OC)c1=O,-8,-13*,i,-19,i,i,51%*,i,25%*
Cc1ccc(Cl)cc1N1CCN(C(c2cccnc2)c2nnnn2C2CCCCC2)CC1 (configuration not stated),-30,-13*,i,-7,-11*,i,37%*,i,44%*
COc1ccccc1-c1nnc(NC(=O)c2ccc(S(=O)(=O)N(C)CC3CCCO3)cc2)o1 (configuration not stated),43,i,i,-6,i,i,nt,nt,nt
Cc1ccc2cccc(N=Cc3c(C)[nH]n(-c4ccccc4)c3=O)c2n1,1,-10*,i,-2,i,i,47%*,i,i
CC(=O)Nc1cccc(NC(=O)Cc2cccs2)c1,19,i,i,-4,i,i,nt,nt,nt
Cc1ccc(C(=O)NCC(=O)OCC(=O)Nc2cc(S(=O)(=O)N3CCOCC3)ccc2Cl)s1,nt,nt,nt,nt,i,nt,nt,nt,nt
CCOc1ccc(C(C(=O)NC2CCCC2)N(Cc2ccccc2)C(=O)c2nsc(Cl)c2Cl)cc1 (configuration not stated),25,-15*,i,-6,i,i,72%*,i,40%*
O=C(CSCc1ccc(Br)cc1)Nc1ccc(S(=O)(=O)N2CCOCC2)cc1,2,i,i,-8,i,i,nt,nt,nt
CC(CCc1ccccc1)NC(=O)CCNC(=O)Cn1ccc2ccccc2c1=O (configuration not stated),5,i,i,-12,i,i,nt,nt,nt
CCOC(=O)c1c(-c2ccc(C)o2)csc1NC(=O)CN1CCOCC1,22,i,i,-4,i,i,nt,nt,nt
Cc1ccc(C(=O)c2c(NC(=O)c3ccccc3C)sc(C)c2C)cc1,11,i,i,-10,i,i,i,i,i
CCOC(=O)c1c(-c2ccc(C)cc2)csc1NC(=O)C1CC=CCC1C(=O)O (configuration not stated),27,i,i,-11,i,i,nt,nt,nt
N#Cc1cccc(N=c2ssnc2Cl)c1,-86,i,i,5.2*,i,i,i,i,i
O=C(O)CN1C(=O)/C(=C\c2cccc(OCc3ccccc3F)c2)SC1=S,-4,i,i,-9,i,i,i,i,i

# Bioassay records from PubChem BioAssay.
